{"source": "paper PMC10213863", "about": "(Cell Reports Medicine, 2023)", "key": {"[1]": {"tested_on": "tumor necrosis factor (TNF) receptor", "assay": "Ramos Blue reporter B cell line, TNF stimulation", "assay_type": "cell-based, human", "conditions": "Ramos cells; up to 10 μM; n = 4, data not shown", "method_in_brief": "(§1)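 Ramos Blue B reporter cells were pre-treated 30 min at 37°C, 5% CO2 with increasing concentrations of test compound or 0.25% v/v DMSO. They were then stimulated with the respective agonist, and reporter activity was read.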"}, "TLR8": {"biological_target": "T1, TLR8 (Homo sapiens, UniProt Q9NR97)", "T1 sequence (Q9NR97 27-1041)": "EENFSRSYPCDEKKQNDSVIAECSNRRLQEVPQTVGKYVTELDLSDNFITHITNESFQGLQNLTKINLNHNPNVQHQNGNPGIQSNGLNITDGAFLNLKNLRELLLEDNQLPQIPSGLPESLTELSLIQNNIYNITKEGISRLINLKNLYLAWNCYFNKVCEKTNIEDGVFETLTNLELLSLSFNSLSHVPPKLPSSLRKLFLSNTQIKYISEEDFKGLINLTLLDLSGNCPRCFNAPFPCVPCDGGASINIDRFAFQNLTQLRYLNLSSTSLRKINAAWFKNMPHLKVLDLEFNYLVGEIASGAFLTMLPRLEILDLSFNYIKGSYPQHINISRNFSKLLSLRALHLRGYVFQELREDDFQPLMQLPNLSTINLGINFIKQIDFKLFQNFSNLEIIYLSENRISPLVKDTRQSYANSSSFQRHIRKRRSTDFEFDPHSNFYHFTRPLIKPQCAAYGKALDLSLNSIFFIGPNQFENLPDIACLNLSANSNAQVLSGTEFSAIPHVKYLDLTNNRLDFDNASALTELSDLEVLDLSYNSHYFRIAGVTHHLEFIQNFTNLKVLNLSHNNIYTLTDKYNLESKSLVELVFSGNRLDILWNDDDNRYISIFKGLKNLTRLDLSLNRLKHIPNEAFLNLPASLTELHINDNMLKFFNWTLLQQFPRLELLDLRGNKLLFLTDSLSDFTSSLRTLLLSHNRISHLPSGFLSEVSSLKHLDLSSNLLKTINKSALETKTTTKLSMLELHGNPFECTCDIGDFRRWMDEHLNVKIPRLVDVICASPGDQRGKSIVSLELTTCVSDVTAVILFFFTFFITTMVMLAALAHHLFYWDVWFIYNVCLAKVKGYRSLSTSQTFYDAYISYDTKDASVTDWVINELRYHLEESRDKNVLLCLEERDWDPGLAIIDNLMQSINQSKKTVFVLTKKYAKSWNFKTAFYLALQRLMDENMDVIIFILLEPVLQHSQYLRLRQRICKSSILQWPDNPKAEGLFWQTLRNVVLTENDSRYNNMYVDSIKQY", "assay": "Human PBMC assay, ssRNA-induced TNF", "assay_type": "cell-based", "method_in_brief": "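Human PBMCs were pre-incubated 30 min with test compound, then stimulated with the respective TLR or IL-1R agonist at doses from earlier work. Cytokines in supernatants were quantified by immunoassay. Viability across the dose range was checked by CellTiter-Glo.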"}, "TLR9": {"biological_target": "T2, TLR9 (Homo sapiens, UniProt Q9NR96)", "T2 sequence (Q9NR96 26-1032)": "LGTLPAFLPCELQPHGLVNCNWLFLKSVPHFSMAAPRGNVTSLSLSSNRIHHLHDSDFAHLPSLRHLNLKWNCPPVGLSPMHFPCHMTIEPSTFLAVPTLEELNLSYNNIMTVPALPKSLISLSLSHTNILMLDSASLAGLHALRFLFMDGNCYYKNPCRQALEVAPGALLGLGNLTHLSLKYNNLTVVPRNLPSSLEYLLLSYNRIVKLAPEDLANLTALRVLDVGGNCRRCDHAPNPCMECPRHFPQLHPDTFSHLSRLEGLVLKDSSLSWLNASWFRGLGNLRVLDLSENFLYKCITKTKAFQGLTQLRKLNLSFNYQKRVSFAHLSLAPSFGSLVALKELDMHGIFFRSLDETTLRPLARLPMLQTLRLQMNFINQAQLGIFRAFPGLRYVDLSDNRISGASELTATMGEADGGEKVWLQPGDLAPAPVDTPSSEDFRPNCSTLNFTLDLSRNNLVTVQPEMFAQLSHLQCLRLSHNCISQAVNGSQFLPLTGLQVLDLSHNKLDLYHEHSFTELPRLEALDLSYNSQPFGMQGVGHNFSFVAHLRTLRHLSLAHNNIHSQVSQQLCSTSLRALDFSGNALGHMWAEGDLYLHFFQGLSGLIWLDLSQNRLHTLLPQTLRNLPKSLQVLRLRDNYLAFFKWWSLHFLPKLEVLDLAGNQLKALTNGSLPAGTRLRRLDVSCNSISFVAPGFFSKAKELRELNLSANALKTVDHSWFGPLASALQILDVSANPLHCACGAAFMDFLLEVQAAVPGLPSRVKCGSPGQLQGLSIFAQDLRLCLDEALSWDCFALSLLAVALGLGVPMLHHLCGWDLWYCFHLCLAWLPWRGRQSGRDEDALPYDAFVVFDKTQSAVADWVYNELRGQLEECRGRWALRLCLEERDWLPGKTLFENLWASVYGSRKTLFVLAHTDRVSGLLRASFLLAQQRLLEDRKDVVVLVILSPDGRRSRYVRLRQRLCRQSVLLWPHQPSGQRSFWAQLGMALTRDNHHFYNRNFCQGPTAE", "assay": "Ramos Blue reporter B cell line, ODN2006 stimulation", "assay_type": "cell-based", "conditions": "Ramos cells", "method_in_brief": "as §1"}}, "data": [{"smiles": "Cc1cc(N2CCc3c(c(C)nn3CC34CCC(NC(=O)[C@@H]5COCCN5)(CC3)CC4)C2)c2cnn(C)c2n1", "note": "[MHV370, (S)-N-(4-((5-(1,6-dimethyl-1H-pyrazolo[3,4-b]pyridin-4-yl)-3-methyl-4,5,6,7-tetrahydro-1H-pyrazolo[4,3-c]pyridin-1-yl)methyl)bicyclo[2.2.2]octan-1-yl)morpholine-3-carboxamide]", "values": [{"measurement": "interference with TNF receptor-driven activity", "setting": "[1]", "value": "did not interfere"}, {"measurement": "IC50", "setting": "TLR8", "value": "70 ± 7.4", "unit": "nM"}, {"measurement": "inhibitory activity against endosomal TLR9", "setting": "TLR9", "value": "no or very limited inhibitory activity"}]}]}
